# ChEMBL document CHEMBL1126216, “Amide, urea, and carbamate analogues of the muscarinic agent [4-[[N-(3-chlorophenyl)carbamoyl]oxy]-2-butynyl]trimethylammonium chloride” (1992)
# How the values were obtained:
# [1] = system: Rattus norvegicus; assay: In vivo intrinsic pressor activity for its ability to maximally elevate arterial pressure in pithed rat.; assay type: functional, Artery
# How it was run: (§1)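 Male Sprague-Dawley rats (250-300 g), anesthetized with sodium amytal (125 mg/kg ip), intubated, pithed; body temperature held at 37 °C; 30 min stabilization. Ganglionic nicotinic block with pentolinium tartrate (18.5 μmol/kg iv) 20 min before agonist. Drugs in 0.9% saline, iv, 0.1 mL/100 g. Mean arterial pressure recorded; two or three compounds per rat; five to eight rats per compound.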
# [2] = system: Rattus norvegicus; assay: In vivo intravenous dose required to produce a half maximal pressor response in the pithed rat.; assay type: functional; how it was run: as §1
# [3] = system: Muscarinic acetylcholine receptor M1 (Oryctolagus cuniculus)
SMILES,KA [3] [µM],IPA [1],ED50 [2] [µmol/kg]
C[C@H](C#CC[N+](C)(C)C)OC(=O)Nc1cccc(Cl)c1,0.78,1,0.18
CN(CC#CC[N+](C)(C)C)C(=O)Cc1cccc(Cl)c1,20.2,1,0.92
CC(C#CC[N+](C)(C)C)OC(=O)Nc1cccc(Cl)c1 (racemic),1.46,0.76,0.09
C[N+](C)(C)CC#CCOC(=O)Nc1cccc(Cl)c1,–,1,0.45
CN(CC#CC[N+](C)(C)C)C(=O)Nc1cccc(Cl)c1,24.8,1,0.55
C[C@@H](C#CC[N+](C)(C)C)OC(=O)Nc1cccc(Cl)c1,2.12,0.7,0.12

# The next lines start with results.
KA [3] [µM],SMILES,IPA [1],ED50 [2] [µmol/kg]
83.3,CC(C#CC[N+](C)(C)C)N(C)C(=O)Nc1cccc(Cl)c1 (configuration not stated),1,0.69
0.49,C[C@H](C#CC[N+](C)(C)C)OC(=O)Nc1ccc(Cl)cc1,0.8,0.039
0.48,CC(C#CC[N+](C)(C)C)OC(=O)Nc1ccc(Cl)cc1 (racemic),0.75,0.029
0.18,C[C@@H](C#CC[N+](C)(C)C)OC(=O)Nc1ccc(Cl)cc1,0.66,0.008
416,CC(C#CC[N+](C)(C)C)N(C)C(=O)Cc1cccc(Cl)c1 (configuration not stated),1,1.48
